This is an account of results in ChEMBL document CHEMBL1149075, “Synthesis and evaluation of alkoxy-phenylamides and alkoxy-phenylimidazoles as potent sphingosine-1-phosphate receptor subtype-1 agonists” (Bioorg Med Chem Lett, 2009).

The subject of experiment [1] is Mus musculus. The experiment can be described thus: Immunomodulatory activity in po dosed C57BL/6 mouse assessed as lymphopenia after 6 hrs by complete blood count analysis. The class given is functional, organism-based. In a few lines:
(§1)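 Mice dosed orally with compound in 3% BSA vehicle; vehicle-only control group. Doses 0.3–10 mg/kg. At 6 h, isoflurane anesthesia, about 250 µl retro-orbital blood collected into EDTA tubes, mixed with anticoagulant, kept on tilt table, then complete blood count. Percent lymphopenia reported.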

Experiment [2] concerns Mus musculus. The experiment can be described thus: Immunomodulatory activity in C57BL/6 mouse assessed as lymphopenia at 10 mg/kg, po after 6 hrs by complete blood count analysis. The class given is functional. In outline: as §1
For experiment [3], the target named is T1, Sphingosine 1-phosphate receptor 3 (Homo sapiens, UniProt Q99500). The experiment can be described thus: Agonist activity at human S1P3 receptor assessed as stimulation of [35S]GTPgammaS binding. The class given is functional. (In general: Binding of GTPγS marks nucleotide exchange on a G protein.)
T1 sequence (Q99500 whole entry): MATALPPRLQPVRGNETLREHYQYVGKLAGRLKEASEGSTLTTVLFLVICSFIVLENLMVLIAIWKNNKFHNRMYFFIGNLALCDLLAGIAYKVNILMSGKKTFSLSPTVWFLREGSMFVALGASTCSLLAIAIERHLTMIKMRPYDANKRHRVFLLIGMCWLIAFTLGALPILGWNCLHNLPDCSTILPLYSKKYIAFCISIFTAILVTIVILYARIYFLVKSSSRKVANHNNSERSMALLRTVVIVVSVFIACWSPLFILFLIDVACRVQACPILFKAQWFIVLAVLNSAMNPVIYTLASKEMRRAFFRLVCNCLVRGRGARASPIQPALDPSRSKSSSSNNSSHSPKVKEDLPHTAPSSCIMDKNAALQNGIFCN
The target of experiment [4] is T2, Sphingosine 1-phosphate receptor 1 (Homo sapiens, UniProt P21453). As to the kind of experiment: Displacement of [33P]sphingosine-1-phosphate from human S1P1 receptor.
T2 sequence (P21453 whole entry): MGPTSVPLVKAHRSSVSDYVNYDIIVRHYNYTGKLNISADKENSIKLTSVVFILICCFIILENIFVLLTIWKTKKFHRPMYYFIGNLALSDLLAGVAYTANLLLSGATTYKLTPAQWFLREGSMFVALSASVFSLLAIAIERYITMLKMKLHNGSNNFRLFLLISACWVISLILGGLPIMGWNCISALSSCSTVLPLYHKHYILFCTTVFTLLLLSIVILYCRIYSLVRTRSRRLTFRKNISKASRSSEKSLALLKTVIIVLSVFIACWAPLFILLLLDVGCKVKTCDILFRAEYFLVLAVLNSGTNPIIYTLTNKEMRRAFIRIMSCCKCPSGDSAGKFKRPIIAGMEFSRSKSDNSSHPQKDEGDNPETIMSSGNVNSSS
Experiment [5] addresses T2, Sphingosine 1-phosphate receptor 1. The experiment can be described thus: Agonist activity at human S1P1 receptor assessed as stimulation of [35S]GTPgammaS binding. The class given is functional.
The species named for experiment [6] is Homo sapiens. As to the kind of experiment: Ratio of EC50 for human S1P3 receptor to EC50 for human S1P1 receptor.
Experiment [7] is filed under the species Homo sapiens. As to the kind of experiment: Ratio of IC50 for human S1P3 receptor to IC50 for human S1P1 receptor.
The target of experiment [8] is T1, Sphingosine 1-phosphate receptor 3. The experiment can be described thus: Displacement of [33P]sphingosine-1-phosphate from human S1P3 receptor.
The target of experiment [9] is Sphingosine 1-phosphate receptor 5 (Homo sapiens, UniProt Q9H228). The experiment can be described thus: Displacement of [33P]sphingosine-1-phosphate from human S1P5 receptor.
Sequence of Sphingosine 1-phosphate receptor 5 (Q9H228 whole entry): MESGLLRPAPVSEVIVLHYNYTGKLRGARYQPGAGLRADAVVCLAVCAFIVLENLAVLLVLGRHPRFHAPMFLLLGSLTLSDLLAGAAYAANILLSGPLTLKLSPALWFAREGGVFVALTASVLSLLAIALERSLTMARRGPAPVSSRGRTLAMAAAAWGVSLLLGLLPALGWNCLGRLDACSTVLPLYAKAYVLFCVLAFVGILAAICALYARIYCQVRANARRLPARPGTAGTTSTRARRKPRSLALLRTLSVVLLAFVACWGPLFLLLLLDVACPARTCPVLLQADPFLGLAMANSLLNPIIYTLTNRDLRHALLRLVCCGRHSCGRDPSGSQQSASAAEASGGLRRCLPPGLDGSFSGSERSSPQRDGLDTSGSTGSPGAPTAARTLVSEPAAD
Experiment [10] has as its target T3, Sphingosine 1-phosphate receptor 4 (Homo sapiens, UniProt O95977).
T3 sequence (O95977 whole entry): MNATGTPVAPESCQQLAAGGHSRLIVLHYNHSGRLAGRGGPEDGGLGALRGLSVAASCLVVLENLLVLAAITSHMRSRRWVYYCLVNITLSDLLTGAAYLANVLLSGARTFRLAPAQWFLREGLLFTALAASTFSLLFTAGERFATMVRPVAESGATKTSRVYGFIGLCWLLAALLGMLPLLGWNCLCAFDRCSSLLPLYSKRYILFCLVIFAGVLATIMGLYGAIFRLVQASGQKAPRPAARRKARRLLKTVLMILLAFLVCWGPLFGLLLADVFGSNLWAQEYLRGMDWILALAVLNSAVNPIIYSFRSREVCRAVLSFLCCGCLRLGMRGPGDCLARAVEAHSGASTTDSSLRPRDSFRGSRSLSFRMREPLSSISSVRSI
As to the kind of experiment: Displacement of [33P]sphingosine-1-phosphate from human S1P4 receptor.

Turning to `CCCCCCCCOc1ccc(NC(=O)[C@@](C)(N)CO)cc1`, the results for the Activity result in experiment [1] and in experiment [2] were “Dose-dependent effect” and 78%, respectively.

In the case of `CCCCCCCCOc1ccc(NC(=O)[C@@](C)(N)CO)c(F)c1`, in experiment [2], the Activity was determined as 66%.

`CCCCCCCCOc1ccc(-c2c[nH]c([C@@](C)(N)CO)n2)cc1`: the Activity in experiment [2] was found to be 83%.

For the molecule `CCCCCCCCOc1ccc(NC(=O)[C@@](C)(N)COP(=O)(O)O)cc1F`, the figures for the EC50 in experiment [3] and in experiment [5] were 10.1 nM and 1.1 nM, respectively. Further, the 50% inhibitory concentration (IC50) (usually the concentration needed to halve the response being measured) amounted to 0.14 nM in [4], 5.9 nM in experiment [8], 6.9 nM in experiment [9] and 3.5 nM in [10]. In addition, the Ratio EC50 in experiment [6] worked out at 9.2. For the same molecule, the Ratio IC50 in experiment [7] came to 42.

Regarding `CCCCCCCCOc1ccc(-c2c[nH]c([C@@](C)(N)CO)n2)c(F)c1`, the Activity in [2] amounted to 81%.

In the case of `CCCCCCCCOc1ccc(NC(=O)[C@@](C)(N)COP(=O)(O)O)cc1`, the EC50 (in general, the concentration that produces a half-maximal response) was 16.3 nM in experiment [3] and 2.4 nM in [5]. For the same molecule, the IC50 in [4] was 0.73 nM; in experiment [8], 5.9 nM; in [9], 8.8 nM; in experiment [10] it was 4 nM. Further, in experiment [6], the Ratio EC50 was 6.9. Besides, in experiment [7], the Ratio IC50 came out at 8.1.

For `CCCCCCCCOc1ccc(-c2c[nH]c([C@@](C)(N)COP(=O)(O)O)n2)cc1F`, the EC50 in [3] was 10.8 nM; in experiment [5], 0.45 nM. The IC50 in experiment [4] was 0.35 nM; in experiment [8], 5.8 nM; in experiment [9], 1.1 nM; in [10] it was 1.9 nM. For the same molecule, in [6], the Ratio EC50 was found to be 24. Besides, the Ratio IC50 in experiment [7] was 16.5.

In the case of `CCCCCCCOc1ccc(-c2c[nH]c([C@@](C)(N)CO)n2)cc1`, the Activity in experiment [2] came to 74%.

In the case of `CCCCCCCOc1ccc(NC(=O)[C@@](C)(N)CO)cc1`, in [2], the Activity is reported as 72%.

Turning to `CCCCCCCCCCCCC/C=C/[C@@H](O)[C@@H](N)COP(=O)(O)O`, the EC50 in experiment [3] amounted to 3 nM; in experiment [5], 7.9 nM. Also, the IC50 in experiment [4] came to 0.47 nM; in experiment [8], 0.66 nM; in experiment [10] it was 2.4 nM.

Turning to `CCCCCCCCc1ccc(NC(=O)[C@@](C)(N)CO)cc1`, the Activity in [2] came out at 36%.

On to `CCCCCCCCOc1ccc(NC(=O)[C@@](C)(N)CO)cc1F`, for which the Activity in experiment [2] is reported as 65%.

In the case of `CCCCCCCCOc1ccc(-c2c[nH]c([C@@](C)(N)CO)n2)cc1F`, in experiment [2], the Activity was found to be 70%.

For `CCCCCCCCOc1ccc(-c2c[nH]c([C@@](C)(N)COP(=O)(O)O)n2)cc1`, the EC50 in experiment [3] was determined as 14.8 nM; in experiment [5], 0.55 nM. In addition, the IC50 was determined as 0.26 nM in experiment [4], 5.3 nM in experiment [8], 1.4 nM in experiment [9] and 1.1 nM in experiment [10]. Moreover, in experiment [6], the Ratio EC50 was 26.9. Further, the Ratio IC50 in [7] was found to be 20.3.

Regarding `CCCCCCCCOc1ccc(NC(=O)[C@@](C)(N)COP(=O)(O)O)c(F)c1`, the EC50 was found to be 9.8 nM in experiment [3] and 2.1 nM in [5]. The concentration for half-maximal inhibition (IC50) turned out to be 0.35 nM in experiment [4], 3.6 nM in experiment [8], 3.2 nM in [9] and 1.8 nM in experiment [10]. Moreover, the Ratio EC50 in [6] is 4.7. Also, the Ratio IC50 in experiment [7] was determined as 10.2.
